In ChEMBL document CHEMBL1141134, “Scaffold hopping with molecular field points: identification of a cholecystokinin-2 (CCK2) receptor pharmacophore and its use in the design of a prototypical series of pyrrole- and imidazole-based CCK2 antagonists” (J Med Chem, 2005):

How the values were obtained:
[1] = molecular target: T1, Gastrin/cholecystokinin type B receptor (Mus musculus, UniProt P56481); assay: Inhibition of 20 pM [125I]BH-CCK-8S binding to mouse cortical membrane Cholecystokinin 2 receptor
T1 sequence (P56481 whole entry): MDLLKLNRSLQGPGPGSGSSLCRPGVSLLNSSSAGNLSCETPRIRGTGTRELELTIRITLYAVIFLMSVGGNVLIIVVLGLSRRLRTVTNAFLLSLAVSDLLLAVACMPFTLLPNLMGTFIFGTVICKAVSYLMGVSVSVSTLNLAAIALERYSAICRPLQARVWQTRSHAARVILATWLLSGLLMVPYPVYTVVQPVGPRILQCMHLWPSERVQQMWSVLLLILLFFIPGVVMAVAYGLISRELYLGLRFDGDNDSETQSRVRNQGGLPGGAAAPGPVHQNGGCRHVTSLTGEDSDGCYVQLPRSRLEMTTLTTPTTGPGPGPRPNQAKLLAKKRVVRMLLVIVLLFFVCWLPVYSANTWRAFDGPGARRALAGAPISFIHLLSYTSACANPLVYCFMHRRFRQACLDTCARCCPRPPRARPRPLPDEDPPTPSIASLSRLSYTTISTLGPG
Outline: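 Competition binding in mouse cortical membrane homogenates against 20 pM [125I]BH-CCK-8S tracer; pKi ± SEM from at least three separate experiments.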

[2] = molecular target: T2, Cholecystokinin receptor type A (Cavia porcellus, UniProt Q63931); assay: Inhibition of 20 pM [125I]BH-CCK-8S binding to guinea pig pancreas membrane Cholecystokinin 1 receptor
T2 sequence (Q63931 whole entry): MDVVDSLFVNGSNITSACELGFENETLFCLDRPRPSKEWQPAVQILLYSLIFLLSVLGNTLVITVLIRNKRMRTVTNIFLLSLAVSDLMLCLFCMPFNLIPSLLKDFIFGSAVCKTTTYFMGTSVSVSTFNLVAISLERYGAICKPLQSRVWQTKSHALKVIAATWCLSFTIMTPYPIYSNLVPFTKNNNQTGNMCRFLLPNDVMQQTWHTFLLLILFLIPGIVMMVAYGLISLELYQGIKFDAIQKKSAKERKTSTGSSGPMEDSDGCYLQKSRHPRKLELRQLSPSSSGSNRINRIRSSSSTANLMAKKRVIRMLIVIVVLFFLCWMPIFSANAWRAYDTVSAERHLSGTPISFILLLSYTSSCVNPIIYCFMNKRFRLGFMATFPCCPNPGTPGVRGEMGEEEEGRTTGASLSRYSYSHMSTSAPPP
Outline: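 Competition binding in guinea pig pancreas cell homogenates against 20 pM [125I]BH-CCK-8S; pKi ± SEM derived from at least three separate experiments.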

[3] = Percent material excreted unchanged was detected in the bile by i.v. administration (1 or 10 uM/Kg) to anesthetized rat; assay type: ADME; conditions: iv, read-out: Activity
Outline: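 Anesthetized rats, iv bolus at 1 or 10 μmol/kg; bile duct cannulated, bile collected in 15 min intervals over 150 min total; unchanged compound in bile quantified by HPLC, expressed as percent of dose. Compounds given as bis(N-methyl-D-glucamine) salts.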

[4] = Log D value was measured in octanol/buffer (pH 7.5); assay type: physicochemical
Outline: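 Partition between octanol and buffer at pH 7.5.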

[5] = Percent material excreted unchanged was detected in the bile by i.v. administration (10 uM/Kg) to anesthetized rat; assay type: ADME; conditions: iv, read-out: Activity
Outline: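 Anesthetized rats dosed iv bolus at 10 μmol/kg; bile duct cannulated, bile collected in 15 min intervals over 150 min total; unchanged compound measured by HPLC, reported as percent excreted.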

[6] = molecular target: T3, Gastrin/cholecystokinin type B receptor (Mus musculus) (UniProt P56481); assay: Loss of Cholecystokinin 2 receptor activity relative to parent compound; assay type: functional
T3 sequence (whole entry): T1 sequence (P56481 whole entry)

Row | Structure (SMILES) | Ki [1] [nM] | Ki [2] [nM] | dose excreted [3] [%] | logD [4] | dose excreted [5] [%] | Activity [6]
1 | O=C(O)c1cc(NC(=O)[C@H](Cc2ccccc2)NC(=O)c2cc3cc[nH]c3cc2C(=O)NCC23CC4CC(CC(C4)C2)C3)cc(C(=O)O)c1 | 1 | 3980 |  |  |  | 
2 | CNC[C@H](O)[C@@H](O)[C@H](O)[C@H](O)CO.O=C(NCC12CC3CC(CC(C3)C1)C2)c1cc2nc[nH]c2cc1C(=O)N[C@@H](Cc1ccccc1)C(=O)Nc1cc(CO)cc(CO)c1 |  | 3980 | 22 | 3.7 |  | 
3 | CNC[C@H](O)[C@@H](O)[C@H](O)[C@H](O)CO.O=C(O)c1cc(NC(=O)c2[nH]c(-c3ccc4ccccc4c3)nc2CC2CCCCCC2)cc(C(=O)O)c1 |  | 3160 |  | 0.7 | 53 | 
4 | O=C(O)c1cc(NC(=O)[C@H](Cc2ccccc2)NC(=O)c2ccccc2C(=O)NCC23CC4CC(CC(C4)C2)C3)cc(C(=O)O)c1 | 31.6 |  |  |  |  | 
5 | CN(C(=O)c1cc2[nH]cnc2cc1C(=O)NCC12CC3CC(CC(C3)C1)C2)[C@@H](Cc1ccccc1)C(=O)Nc1cc(C(=O)O)cc(C(=O)O)c1 | 25.1 |  |  |  |  | 0.7
6 | O=C(O)c1cc(NC(=O)c2[nH]c(-c3ccccc3)nc2CCC23CC4CC(CC(C4)C2)C3)cc(C(=O)O)c1 | 631 | 6310 |  |  |  | 
7 | O=C(O)c1cc(NC(=O)c2cc(-c3ccccc3)[nH]c2CCC23CC4CC(CC(C4)C2)C3)cc(C(=O)O)c1 | 200 | 5010 |  |  |  | 
8 | CNC[C@H](O)[C@@H](O)[C@H](O)[C@H](O)CO.O=C(O)c1cc(NC(=O)[C@H](Cc2ccccc2)NC(=O)c2cc3[nH]cnc3cc2C(=O)NCC23CC4CC(CC(C4)C2)C3)cc(C(=O)O)c1 | 5.01 | 1580 | 45 | -2.3 |  | 
9 | CNC[C@H](O)[C@@H](O)[C@H](O)[C@H](O)CO.O=C(O)c1cccc(NC(=O)c2[nH]c(-c3ccc4ccccc4c3)nc2CC2CCCCCC2)c1 | 794 |  |  | 2.8 | 5 | 
10 | CN(C(=O)[C@H](Cc1ccccc1)NC(=O)c1cc2[nH]cnc2cc1C(=O)NCC12CC3CC(CC(C3)C1)C2)c1cc(C(=O)O)cc(C(=O)O)c1 |  | 3980 |  |  |  | 2
11 | CNC[C@H](O)[C@@H](O)[C@H](O)[C@H](O)CO.O=C(O)c1cccc(NC(=O)[C@H](Cc2ccccc2)NC(=O)c2cc3[nH]cnc3cc2C(=O)NCC23CC4CC(CC(C4)C2)C3)c1 | 398 | 5010 | 39 | 1.1 |  | 
12 | O=C(O)c1cc(NC(=O)c2[nH]c(-c3ccccc3)nc2CC2CCCCCC2)cc(C(=O)O)c1 |  | 7940 |  |  |  | 
13 | O=C(O)c1cc(NC(=O)c2cc(-c3ccccc3)[nH]c2CC2CCCCCC2)cc(C(=O)O)c1 | 251 | 7940 |  |  |  | 
14 | CNC[C@H](O)[C@@H](O)[C@H](O)[C@H](O)CO.O=C(O)c1cccc(NC(=O)c2cc(-c3ccc4ccccc4c3)[nH]c2CC2CCCCCC2)c1 | 1260 | 3980 |  | 2.9 | 6 | 
15 | O=C(O)c1cc(NC(=O)c2[nH]c(-c3ccccc3)nc2CC23CC4CC(CC(C4)C2)C3)cc(C(=O)O)c1 | 158 | 3160 |  |  |  | 
16 | O=C(O)c1cc(NC(=O)[C@H](Cc2ccccc2)NC(=O)C2C3c4ccccc4C(c4ccccc43)C2C(=O)NCC23CC4CC(CC(C4)C2)C3)cc(C(=O)O)c1 (some centres not stated) |  | 2000 |  |  |  | 
17 | O=C(O)c1cc(NC(=O)c2[nH]c(-c3ccc4[nH]ccc4c3)nc2CC2CCCCCC2)cc(C(=O)O)c1 | 1000 | 5010 |  |  |  | 
18 | O=C(O)c1cc(NC(=O)c2cc(-c3ccccc3)[nH]c2CC23CC4CC(CC(C4)C2)C3)cc(C(=O)O)c1 | 126 | 7940 |  |  |  | 
19 | CNC[C@H](O)[C@@H](O)[C@H](O)[C@H](O)CO.O=C(Nc1cc(CO)cc(CO)c1)c1[nH]c(-c2ccc3ccccc3c2)nc1CC1CCCCCC1 | 3980 | 3160 |  | > 4 | 1 | 
20 | O=C(O)CCNC(=O)c1cc(-c2ccccc2)[nH]c1CC12CC3CC(CC(C3)C1)C2 | 3160 | 10000 |  |  |  | 
21 | CNC[C@H](O)[C@@H](O)[C@H](O)[C@H](O)CO.O=C(O)c1cc(NC(=O)c2cc(-c3ccc4ccccc4c3)[nH]c2CC2CCCCCC2)cc(C(=O)O)c1 | 200 | 2510 |  | 1.4 | 59 | 
